Values after ≈ are worked out from the molar mass of the structure shown. Active and inactive are the calls of the source. The rule behind the calls is not given here.
Experiments:
Aspergillus fumigatus = assay: Antimicrobial activity against Aspergillus fumigatus isolate by broth microdilution method; format: functional
Scedosporium boydii = assay: Antimicrobial activity against Pseudallescheria boydii isolate by broth microdilution method; format: functional
Klebsiella pneumoniae = assay: Antimicrobial activity against Klebsiella pneumoniae ATCC 1003 by broth microdilution method; format: functional
Outline: (§1)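 Bacteria grown overnight on Mueller–Hinton agar. Colonies were suspended in saline to McFarland turbidity (about 10^8 cfu/mL), diluted 1:100 in saline, then 1:20 in Mueller–Hinton broth, giving 5 · 10^4 cfu/mL per well. DMSO-dissolved compound was tested in twofold dilutions from 320 to 1.25 at 35 °C for 24 h. MIC was the lowest concentration with no visible turbidity (M7-A4). Bactericidal concentration was read by subculturing clear wells on Mueller–Hinton agar.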

Fusarium solani = assay: Antimicrobial activity against Fusarium solani isolate by broth microdilution method; format: functional
Candida albicans = assay: Antimicrobial activity against Candida albicans ATCC 44373 by broth microdilution method; format: functional
Outline: (§2)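 Yeasts grown on potato dextrose agar. Inoculum was standardized by McFarland turbidity as for bacteria, into RPMI 1640 broth (M27-A2). DMSO-dissolved compound was tested in twofold dilutions from 320 to 1.25 at 35 °C for 24 h, in duplicate. MIC was the lowest concentration completely inhibiting visible growth. Fungicidal concentration was read by subculturing 20 µL from clear wells on Sabouraud dextrose agar at 35 °C.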

Aspergillus niger = assay: Antimicrobial activity against Aspergillus niger isolate by broth microdilution method; format: functional
Aspergillus terreus = assay: Antimicrobial activity against Aspergillus terreus isolate by broth microdilution method; format: functional
Pseudomonas aeruginosa = assay: Antimicrobial activity against Pseudomonas aeruginosa ATCC 27853 by broth microdilution method; format: functional; outline: as §1
Sporothrix schenckii = assay: Antimicrobial activity against Sporothrix schenckii ATCC 1146 by broth microdilution method; format: functional
Saccharomyces cerevisiae = assay: Antimicrobial activity against Saccharomyces cerevisiae ATCC 2601 by broth microdilution method; format: functional
Outline: (§3)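 Organism grown on potato dextrose agar, with turbidity-standardized inoculum in RPMI 1640 broth (M27-A2). DMSO-dissolved compound was tested in twofold dilutions from 320 to 1.25 at 35 °C, incubated up to 72 h, in duplicate. MIC was the lowest concentration with no visible growth. Cidal concentration was read by subculturing 20 µL from clear wells on Sabouraud dextrose agar, incubated for the same period.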

Prototheca zopfii = assay: Antimicrobial activity against Prototheca zopfii by broth microdilution method; format: functional; outline: as §3
Nakaseomyces glabratus = assay: Antimicrobial activity against Candida glabrata […] by broth microdilution method; format: functional; outline: as §2
[1] = tested on: Cryptococcus deneoformans; assay: Antimicrobial activity against Cryptococcus neoformans var.neoformans serotype D ATCC 28952 by broth microdilution method; format: functional; outline: as §3
Candida dubliniensis = assay: Antimicrobial activity against Candida dubliniensis CBS 7987 by broth microdilution method; format: functional; outline: as §2
Rhizopus arrhizus = assay: Antimicrobial activity against Rhizopus oryzae isolate by broth microdilution method; format: functional
Escherichia coli = assay: Antimicrobial activity against Escherichia coli ATCC 25922 by broth microdilution method; format: functional; outline: as §1
Aspergillus flavus = assay: Antimicrobial activity against Aspergillus flavus isolate by broth microdilution method; format: functional
[2] = (§4) Antimicrobial activity against Salmonella setubal ATCC 19196 by broth microdilution method; format: functional, Salmonella enterica subsp. enterica serovar Setubal; settings: Salmonella enterica; outline: as §1
[3] = tested on: Salmonella enterica subsp. enterica serovar Setubal; assay: as §4; format: functional; outline: as §1
Staphylococcus aureus = assay: Antimicrobial activity against Staphylococcus aureus ATCC 25923 by broth microdilution method; format: functional; outline: as §1

MIC (Klebsiella pneumoniae)	MIC (Aspergillus niger)	MIC [2]	MIC (Scedosporium boydii)	Compound	Activity (Aspergillus fumigatus)	Activity (Fusarium solani)	Activity (Candida albicans)	Activity (Aspergillus terreus)	Activity (Pseudomonas aeruginosa)	Activity (Saccharomyces cerevisiae)	Activity (Prototheca zopfii)	Activity (Nakaseomyces glabratus)	Activity [1]	Activity (Candida dubliniensis)	Activity (Escherichia coli)	Activity [3]	Activity (Staphylococcus aureus)	MFC (Scedosporium boydii)	Activity (Klebsiella pneumoniae)	Activity (Aspergillus niger)	also measured
20 µg/mL (≈ 75.1 µM)	320 µg/mL (≈ 1200 µM)	160 µg/mL (≈ 601 µM)		NS(=O)(=O)c1ccc(NC(=O)c2ccoc2)cc1	inactive	inactive	inactive	inactive	inactive	inactive	inactive	inactive	inactive	inactive	inactive	inactive	inactive				Activity (Scedosporium boydii): inactive; MBC (Klebsiella pneumoniae; read-out: MFC): 320 µg/mL (≈ 1200 µM); MFC (Aspergillus niger): 320 µg/mL (≈ 1200 µM); Activity (Sporothrix schenckii): inactive; Activity (Rhizopus arrhizus): inactive; MFC (Aspergillus flavus): 320 µg/mL (≈ 1200 µM); MIC (Aspergillus flavus): 320 µg/mL (≈ 1200 µM)
320 µg/mL (≈ 1490 µM)	320 µg/mL (≈ 1490 µM)	320 µg/mL (≈ 1490 µM)	160 µg/mL (≈ 747 µM)	N=C(NC(=O)c1ccoc1)c1ccccc1		inactive	inactive		inactive	inactive		inactive		inactive	inactive	inactive	inactive	160 µg/mL (≈ 747 µM)	inactive	inactive	MFC (Aspergillus fumigatus): 320 µg/mL (≈ 1490 µM); MIC (Aspergillus fumigatus): 320 µg/mL (≈ 1490 µM); MIC (Fusarium solani): 320 µg/mL (≈ 1490 µM); MFC (Aspergillus terreus): 320 µg/mL (≈ 1490 µM); MIC (Aspergillus terreus): 320 µg/mL (≈ 1490 µM); MIC (Pseudomonas aeruginosa): 320 µg/mL (≈ 1490 µM); MFC (Sporothrix schenckii): 320 µg/mL (≈ 1490 µM); MIC (Sporothrix schenckii): 320 µg/mL (≈ 1490 µM); MFC (Prototheca zopfii): 320 µg/mL (≈ 1490 µM); MIC (Prototheca zopfii): 160 µg/mL (≈ 747 µM); MFC [1]: 320 µg/mL (≈ 1490 µM); MIC [1]: 160 µg/mL (≈ 747 µM); MFC (Rhizopus arrhizus): 320 µg/mL (≈ 1490 µM); MIC (Rhizopus arrhizus): 320 µg/mL (≈ 1490 µM); MIC (Escherichia coli): 320 µg/mL (≈ 1490 µM); Activity (Aspergillus flavus): inactive; MIC (Staphylococcus aureus): 320 µg/mL (≈ 1490 µM)
320 µg/mL (≈ 2300 µM)	320 µg/mL (≈ 2300 µM)	320 µg/mL (≈ 2300 µM)	160 µg/mL (≈ 1150 µM)	CN(C)C(=O)c1ccoc1	inactive	inactive	inactive	inactive	inactive		inactive	inactive	inactive	inactive	inactive	inactive	inactive	320 µg/mL (≈ 2300 µM)	inactive	inactive	MIC (Pseudomonas aeruginosa): 320 µg/mL (≈ 2300 µM); MFC (Sporothrix schenckii): 320 µg/mL (≈ 2300 µM); MIC (Sporothrix schenckii): 160 µg/mL (≈ 1150 µM); MIC (Saccharomyces cerevisiae): inactive; MIC (Prototheca zopfii): 320 µg/mL (≈ 2300 µM); MIC [1]: 320 µg/mL (≈ 2300 µM); MFC (Rhizopus arrhizus): 320 µg/mL (≈ 2300 µM); MIC (Rhizopus arrhizus): 320 µg/mL (≈ 2300 µM); Activity (Aspergillus flavus): inactive; MIC (Staphylococcus aureus): 320 µg/mL (≈ 2300 µM)
320 µg/mL (≈ 1580 µM)		320 µg/mL (≈ 1580 µM)	320 µg/mL (≈ 1580 µM)	O=C(NCc1ccccn1)c1ccoc1	inactive	inactive	inactive	inactive	inactive	inactive	inactive	inactive	inactive	inactive	inactive	inactive	inactive	320 µg/mL (≈ 1580 µM)	inactive	inactive	MIC (Fusarium solani): 320 µg/mL (≈ 1580 µM); MIC (Aspergillus terreus): 320 µg/mL (≈ 1580 µM); MIC (Pseudomonas aeruginosa): 320 µg/mL (≈ 1580 µM); Activity (Sporothrix schenckii): inactive; MIC (Sporothrix schenckii): 320 µg/mL (≈ 1580 µM); MIC (Prototheca zopfii): 320 µg/mL (≈ 1580 µM); MIC [1]: 320 µg/mL (≈ 1580 µM); Activity (Rhizopus arrhizus): inactive; MIC (Rhizopus arrhizus): 320 µg/mL (≈ 1580 µM); MIC (Escherichia coli): 320 µg/mL (≈ 1580 µM); MFC (Aspergillus flavus): 320 µg/mL (≈ 1580 µM); MIC (Aspergillus flavus): 320 µg/mL (≈ 1580 µM); MIC (Staphylococcus aureus): 320 µg/mL (≈ 1580 µM)

From ChEMBL document CHEMBL1146380, “Synthesis, antimicrobial activity, and QSAR studies of furan-3-carboxamides” (2007)
